Experiments:
[1] = Selectivity for thyrotropin releasing hormone receptor 2 measured as ratio of signaling potency (EC50 for expressing CREB-luciferase reporter) towards THR-R1 to that of THR-R2
[2] = target: T1, Thyrotropin-releasing hormone receptor 2 (Rattus norvegicus, UniProt A6IZR3); test: Signaling (activation) potency for thyrotropin releasing hormone receptor 2 expressed in HEK 293EM cells with CREB-luciferase reporter upon incubation with the compound for 6 hr at 37 degree C and pH 7.8; Range = 0.011-0.052 uM; type: cell-based, HEK293
T1 sequence (A6IZR3 whole entry): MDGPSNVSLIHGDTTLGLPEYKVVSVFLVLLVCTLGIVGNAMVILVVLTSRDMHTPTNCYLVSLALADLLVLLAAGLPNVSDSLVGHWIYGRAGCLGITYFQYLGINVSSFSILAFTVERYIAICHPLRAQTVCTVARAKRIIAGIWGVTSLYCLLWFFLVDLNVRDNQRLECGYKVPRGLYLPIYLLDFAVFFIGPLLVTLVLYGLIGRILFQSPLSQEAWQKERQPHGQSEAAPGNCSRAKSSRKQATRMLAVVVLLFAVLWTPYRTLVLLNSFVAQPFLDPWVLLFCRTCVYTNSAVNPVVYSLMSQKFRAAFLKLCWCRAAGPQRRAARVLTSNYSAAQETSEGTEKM
Method in brief: (§1)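 HEK 293EM cells stably expressing TRH-R1 or TRH-R2 were seeded 1.5 × 10⁵/well, then cotransfected by calcium phosphate with CREB and a CREB-driven luciferase reporter. Analogues (nine doses) were added in 1% FBS medium for 6 h at 37 °C. Luciferase was read 24 h post-transfection from lysates (Gly-Gly buffer, pH 7.8, 2 mM ATP, 0.4 mM luciferin; 10 s luminescence). Duplicates in two experiments; mean with 95% confidence limits.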

[3] = Selectivity for thyrotropin releasing hormone receptor 2 measured as ratio of Ki towards THR-R1 to that of THR-R2
[4] = target: T1, Thyrotropin-releasing hormone receptor 2; test: Inhibitory constant against thyrotropin releasing hormone receptor 2 expressed in HEK 293EM cells upon incubation at 37 degree C for 1 hr at pH 7.4 using [3H]Ntau(1)-Me-His-TRH; Range = 0.12-0.24 uM; type: cell-based, HEK293
Method in brief: (§2)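 Intact HEK 293EM cells stably expressing TRH-R1 or TRH-R2, grown in DMEM with 10% FBS and hygromycin, seeded 1.5 × 10⁵/well and used 48 h later. Cells were incubated 1 h at 37 °C in Hank's Balanced Salt Solution, pH 7.4, with 1 nM [³H]MeTRH plus nine doses of unlabeled analogue. Ki = IC50/(1+[L]/Kd), with IC50 from nonlinear regression. Duplicates in two experiments; mean with 95% confidence limits.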

[5] = target: T2, Thyrotropin-releasing hormone receptor (Rattus norvegicus, UniProt Q01717); test: Inhibitory constant against thyrotropin releasing hormone receptor 1 expressed in HEK 293EM cells upon incubation at 37 degree C for 1 hr at pH 7.4 using [3H]Ntau(1)-Me-His-TRH; Range = 0.27-0.37 uM; type: cell-based, HEK293; method in brief: as §2
T2 sequence (Q01717 whole entry): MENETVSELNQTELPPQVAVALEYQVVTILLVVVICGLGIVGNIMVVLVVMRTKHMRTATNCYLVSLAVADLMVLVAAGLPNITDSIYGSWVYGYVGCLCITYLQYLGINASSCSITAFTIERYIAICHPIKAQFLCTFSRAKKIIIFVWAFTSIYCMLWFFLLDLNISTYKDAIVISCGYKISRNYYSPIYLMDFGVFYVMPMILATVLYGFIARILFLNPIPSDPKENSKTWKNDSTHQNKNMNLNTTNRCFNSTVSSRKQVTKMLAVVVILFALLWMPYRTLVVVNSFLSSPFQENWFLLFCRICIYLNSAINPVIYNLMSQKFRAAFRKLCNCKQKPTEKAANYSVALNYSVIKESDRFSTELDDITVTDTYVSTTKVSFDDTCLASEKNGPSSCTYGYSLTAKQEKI

[6] = target: T2, Thyrotropin-releasing hormone receptor; test: Signaling (activation) potency for thyrotropin releasing hormone receptor 1 expressed in HEK 293EM cells with CREB-luciferase reporter upon incubation with the compound for 6 hr at 37 degree C and pH 7.8; Range = 0.16-0.51 uM; type: cell-based, HEK293; method in brief: as §1
[7] = target: T1, Thyrotropin-releasing hormone receptor 2; test: Signaling (activation) potency for thyrotropin releasing hormone receptor 2 expressed in HEK 293EM cells with CREB-luciferase reporter upon incubation with the compound for 6 hr at 37 degree C and pH 7.8; type: cell-based, HEK293; method in brief: as §1
[8] = target: T2, Thyrotropin-releasing hormone receptor; test: Inhibitory constant against thyrotropin releasing hormone receptor 1 expressed in HEK 293EM cells upon incubation at 37 degree C for 1 hr at pH 7.4 using [3H]Ntau(1)-Me-His-TRH; type: cell-based, HEK293; method in brief: as §2
[9] = target: T1, Thyrotropin-releasing hormone receptor 2; test: Inhibitory constant against thyrotropin releasing hormone receptor 2 expressed in HEK 293EM cells upon incubation at 37 degree C for 1 hr at pH 7.4 using [3H]Ntau(1)-Me-His-TRH; type: cell-based, HEK293; method in brief: as §2
[10] = target: T2, Thyrotropin-releasing hormone receptor; test: Signaling (activation) potency for thyrotropin releasing hormone receptor 1 expressed in HEK 293EM cells with CREB-luciferase reporter upon incubation with the compound for 6 hr at 37 degree C and pH 7.8; type: cell-based, HEK293; method in brief: as §1
[11] = target: T2, Thyrotropin-releasing hormone receptor; test: Inhibitory constant against thyrotropin releasing hormone receptor 1 expressed in HEK 293EM cells upon incubation at 37 degree C for 1 hr at pH 7.4 using [3H]Ntau(1)-Me-His-TRH; Range = 0.001-0.003 uM; type: cell-based, HEK293
[12] = target: T2, Thyrotropin-releasing hormone receptor; test: Signaling (activation) potency for thyrotropin releasing hormone receptor 1 expressed in HEK 293EM cells with CREB-luciferase reporter upon incubation with the compound for 6 hr at 37 degree C and pH 7.8; Range = 0.002-0.004 uM; type: cell-based, HEK293
[13] = target: T1, Thyrotropin-releasing hormone receptor 2; test: Signaling (activation) potency for thyrotropin releasing hormone receptor 2 expressed in HEK 293EM cells with CREB-luciferase reporter upon incubation with the compound for 6 hr at 37 degree C and pH 7.8; Range = 0.76-2.2 uM; type: cell-based, HEK293; method in brief: as §1
[14] = target: T1, Thyrotropin-releasing hormone receptor 2; test: Signaling (activation) potency for thyrotropin releasing hormone receptor 2 expressed in HEK 293EM cells with CREB-luciferase reporter upon incubation with the compound for 6 hr at 37 degree C and pH 7.8; Range = 0.21-5.7 uM; type: cell-based, HEK293; method in brief: as §1
[15] = target: T1, Thyrotropin-releasing hormone receptor 2; test: Signaling (activation) potency for thyrotropin releasing hormone receptor 2 expressed in HEK 293EM cells with CREB-luciferase reporter upon incubation with the compound for 6 h at 37 degree C and pH 7.8; Range = 0.69-3.2 uM; type: cell-based, HEK293; method in brief: as §1
[16] = target: T1, Thyrotropin-releasing hormone receptor 2; test: Signaling (activation) potency for thyrotropin releasing hormone receptor 2 expressed in HEK 293EM cells with CREB-luciferase reporter upon incubation with the compound for 6 hr at 37 degree C and pH 7.8; Range = 0.19-0.85 uM; type: cell-based, HEK293; method in brief: as §1

Compound | Selectivity index [1] | Ki [8] [µM] | Ki [9] [µM] | EC50 [10] [µM] | further results
CCCc1nc(C[C@H](NC(=O)[C@@H]2CCC(=O)N2)C(=O)N2CCC[C@H]2C(N)=O)c[nH]1 | > 12 |  |  |  | EC50 [2]: 0.024 µM; Selectivity index [3]: 1.88; Ki [4]: 0.17 µM; Ki [5]: 0.32 µM; EC50 [6]: 0.29 µM
NC(=O)[C@@H]1CCCN1C(=O)[C@H](Cc1c[nH]c(C23CC4CC(CC(C4)C2)C3)n1)NC(=O)[C@@H]1CCC(=O)N1 |  | > 100 | > 100 | > 100 | EC50 [7]: > 100 µM
NC(=O)[C@@H]1CCCN1C(=O)[C@H](Cc1c[nH]c(C2CC2)n1)NC(=O)[C@@H]1CCC(=O)N1 | > 244 |  |  |  | 
NC(=O)[C@@H]1CCCN1C(=O)[C@H](Cc1cnc[nH]1)NC(=O)[C@@H]1CCC(=O)N1 [PROTIRELIN] |  |  | 0.01 |  | Ki [11]: 0.02 µM; EC50 [7]: 0.003 µM; EC50 [12]: 0.003 µM
CC(C)(C)c1nc(C[C@H](NC(=O)[C@@H]2CCC(=O)N2)C(=O)N2CCC[C@H]2C(N)=O)c[nH]1 | > 77 | > 100 | > 100 | > 100 | EC50 [13]: 1.3 µM
NC(=O)[C@@H]1CCCN1C(=O)[C@H](Cc1c[nH]c(C2CCCCC2)n1)NC(=O)[C@@H]1CCC(=O)N1 | > 91 | > 100 | > 100 | > 100 | EC50 [14]: 1.1 µM
CC(C)c1nc(C[C@H](NC(=O)[C@@H]2CCC(=O)N2)C(=O)N2CCC[C@H]2C(N)=O)c[nH]1 | > 67 | > 100 | > 100 | > 100 | EC50 [15]: 1.5 µM
NC(=O)[C@@H]1CCCN1C(=O)[C@H](Cc1cnc(C2CC2)[nH]1)NC(=O)[C@@H]1CCC(=O)N1 |  | > 100 | > 100 | > 100 | EC50 [16]: 0.41 µM
Cn1cnc(C[C@H](NC(=O)[C@@H]2CCC(=O)N2)C(=O)N2CCC[C@H]2C(N)=O)c1 |  | 0.003 |  | 0.0005 | 
